Compounds with a hit are over-represented: about 1.9% of the library has one in this group of screens.
UBC9 SUMO inh: blocks human SUMOylation mediated by UBC9; 0.36% of 290,000 active; HTRF SUMOylation assay, SAE1/SAE2 + UBC9, in vitro; P63279; inhibition, % at 35 µM; in the data active = inhibition above about 50%, passing the limit was not always enough
Target sequence (P63279 whole entry, looked up): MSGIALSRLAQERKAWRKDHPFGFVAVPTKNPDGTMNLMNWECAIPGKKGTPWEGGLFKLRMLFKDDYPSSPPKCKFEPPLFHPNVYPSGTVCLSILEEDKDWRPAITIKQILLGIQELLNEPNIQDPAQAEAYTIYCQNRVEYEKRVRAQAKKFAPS
DNMT1 block: DNMT1 (human) enzyme inhibition | P26358 | DNMT1 molecular beacon, Hinp1I cleavage, fluorescence | inhibition (reported as % activation of signal), % at 10 µM | 0.83% of 360,000 active; in the data active = inhibition above about 50%
LMPTP block: LMPTP (human) inhibition. P24666. recombinant LMPTP-A, OMFP fluorogenic substrate, fluorescence intensity. inhibition, % at 20 µM. 0.22% of 360,000 active;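 active = compounds that cut the enzyme signal by at least half of the control window in the single-dose screen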
Target sequence (P24666 whole entry, looked up): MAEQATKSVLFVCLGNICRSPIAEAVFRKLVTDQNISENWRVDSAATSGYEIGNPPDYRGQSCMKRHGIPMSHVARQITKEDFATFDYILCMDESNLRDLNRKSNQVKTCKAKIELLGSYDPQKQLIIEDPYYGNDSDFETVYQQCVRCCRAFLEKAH
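Material: LMPTP-A; amount: 0.625 nM enzyme; doses: single 20 µM dose; times: reaction 50 min, room temperature, dark; technique: fluorescence intensity of OMFP turnover product; benchmarks: no-enzyme and uninhibited controls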
STEP block: inhibitors of human striatal-enriched phosphatase STEP. inhibition, % at 20 µM. AID 588621. 0.25% of 360,000 active. P54829. recombinant STEP, OMFP fluorogenic substrate, fluorescence;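 active = inhibition at 20 µM, scaled per plate between control wells, above about 37%, limit read from the data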
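System: isolated STEP enzyme; schedule: 20 min enzyme reaction at room temperature, protected from light; medium: Bis-Tris buffer pH 6.0, 2.5 mM DTT, 0.005% Tween 20; signal: fluorescence, 480/540 nm; dosing: single compound dose of 20 µM, 1% DMSO final; also added: OMFP substrate, 25 µM final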
Scp1 inh: blocks human Scp-1 phosphatase activity; AID 493091; inhibition, % at 20 µM; 0.88% of 340,000 active; Recombinant Scp1, phosphopeptide, malachite green phosphate absorbance;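 active = inhibition above about 50% at 20 µM, limit read from the data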
Target sequence (Q9GZU7 76-261 limits assumed): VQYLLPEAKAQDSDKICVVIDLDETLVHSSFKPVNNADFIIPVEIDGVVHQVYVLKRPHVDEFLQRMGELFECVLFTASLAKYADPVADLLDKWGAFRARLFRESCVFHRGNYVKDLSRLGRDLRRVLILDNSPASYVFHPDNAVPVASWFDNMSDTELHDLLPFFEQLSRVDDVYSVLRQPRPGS
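Test system: SCP-1 phosphatase catalytic domain, residues 76-261; measured by: colorimetric phosphate reagent with accelerator and stabiliser, absorbance at 630 nm; timing: enzyme reaction 45 min at room temperature, colour 5 min, stabilisation 30 min; also added: Phosphorylated 17-residue peptide substrate; compound dosing: one concentration, 20 µM, with 1.0% DMSO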
SUMO1-SIM PPI: SUMO1-SIM interaction modulation; inhibition, % at 20 µM; SUMO1 binding to a labelled peptide, TR-FRET, 1 h; AID 602429; P63165; 0.33% of 360,000 active; in the data active = inhibition above about 37%
Target sequence (P63165 whole entry, looked up): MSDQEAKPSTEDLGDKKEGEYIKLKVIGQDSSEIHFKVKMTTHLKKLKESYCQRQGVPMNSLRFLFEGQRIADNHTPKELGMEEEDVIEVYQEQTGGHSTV
DNMT1 interf DR: counter-screen for DNMT1 inhibitors: spectral interference, dose response. shares compounds with DNMT1 block. molecular beacon fluorescence. IC50, µM. 200 tested, under 10 active; call rule not given here
DNMT1 inh conf: confirmation of human DNMT1 inhibitors; shares compounds with DNMT1 block; DNMT1 molecular beacon HinP1I cleavage, fluorescence; inhibition, % at 10 µM; 8% of 2,300 active; AID 602385;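 active = average inhibition of at least 30% in the single-concentration confirmation test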
DNMT1 interf: beacon fluorescence artifact counter-screen; shares compounds with DNMT1 block; DNMT1 molecular beacon spectral interference counterscreen, fluorescence 485/520; activation (fluorescence interference), % at 10 µM; 1% of 2,300 active; AID 602387;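 active = activation of at least 30% at 10 µM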;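 also: DNMT1 catalytic domain with a HinP1I cleavage step and a FAM/dabcyl DNA beacon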
Large screens that a line does not name were inactive (follow-up assays come after a bar, where shown).

COc1ccc(C(=O)CC(=O)C(=O)NCCc2cccc(C)c2)cc1	DNMT1 block 89 | DNMT1 inh conf inactive | DNMT1 interf inactive
COc1ccc(NC(=O)CN2C(=O)NC3(CCCCCC3)C2=O)cc1Cl	none (no result: UBC9 SUMO inh)
NC(=O)c1ccc(NC(=O)c2cc(S(=O)(=O)N3CCCCC3)ccc2N2CCOCC2)cc1	none (no result: UBC9 SUMO inh)
COC(=O)C[C@@H]1C=C[C@H](NC(=O)c2cnccn2)[C@@H](CO)O1	none (no result: UBC9 SUMO inh, DNMT1 block, STEP block, Scp1 inh)
O=C(C1CCN(S(=O)(=O)c2ccccc2)CC1)N1CCN(c2ccccc2)CC1	none
Cc1ccc(C(C)C)c(OCC(=O)OCC(=O)c2c(N)n(C)c(=O)n(C)c2=O)c1	none (no result: UBC9 SUMO inh)
O=C1N/C(=C/c2ccc(N3CCOCC3)o2)C(=O)N1c1ccccc1	none
NC(=O)C1CCN(C(=O)C2CCN(S(=O)(=O)c3ccccc3)CC2)CC1	DNMT1 block 81.0 | DNMT1 inh conf inactive | DNMT1 interf inactive
CCCCCCCCC(=O)c1c(OC)oc(C=O)cc1=O	DNMT1 block 98 (no result: UBC9 SUMO inh, Scp1 inh) | DNMT1 interf DR inactive | DNMT1 inh conf 38 | DNMT1 interf inactive
O=C(Nc1cc2c(oc1=O)CCCC2=O)c1ccc(Cl)cc1	DNMT1 block 96.7, Scp1 inh 68.0 | DNMT1 inh conf inactive | DNMT1 interf inactive
N=C1/C(=C/c2coc3ccccc3c2=O)C(=O)N=C2SC(c3ccco3)=NN12	DNMT1 block 65, Scp1 inh 54 | DNMT1 interf DR inactive | DNMT1 inh conf inactive | DNMT1 interf inactive
O=C(COc1ccc2c(-c3ccccc3)cc(=O)oc2c1)Nc1ccc(CN2CCOCC2)cc1	none
Cc1noc(C)c1C(=O)Nc1cccc(S(=O)(=O)N2CCOCC2)c1	none (no result: UBC9 SUMO inh)
C(=C\c1ccco1)/c1ccc2ccccc2n1	DNMT1 block 79.9, LMPTP block 57.0 | DNMT1 inh conf inactive | DNMT1 interf inactive
COc1ccc(-c2ccc3c(c2)C2CC3CCN2C(=O)OCc2ccccc2)cc1 (stereo not drawn)	none (no result: UBC9 SUMO inh)
Cc1ccc(C)c(N2C(=O)c3ccc(C(=O)Nc4ccccn4)cc3C2=O)c1	none (no result: UBC9 SUMO inh, Scp1 inh)
CCOC(=O)C1=C(C)N(CCO)C(=O)NC1c1cccc(O)c1 (stereo not drawn)	none
Cc1cccc2sc(NNC(=O)c3cc(-c4cccs4)nc4ccccc34)nc12	DNMT1 block 68.7 | DNMT1 inh conf inactive | DNMT1 interf inactive
c1ccc(-c2cnn3c(-c4ccccc4)c(-c4ccccc4)nc3n2)cc1	DNMT1 block 177.5 | DNMT1 inh conf inactive | DNMT1 interf 59.9
C=CCn1c(=NC(=O)C2CCCCC2)sc2cc(NC(C)=O)ccc21	DNMT1 block 51.2 | DNMT1 inh conf inactive | DNMT1 interf inactive
CC1CC(C)(C)CC2(C1)NC(=O)N(CC(=O)Nc1cc([N+](=O)[O-])ccc1F)C2=O (stereo not drawn)	none (no result: UBC9 SUMO inh)
Cc1oc2c(c1C(=O)c1ccc(Cl)cc1)C(=O)C(=O)c1ccccc1-2	UBC9 SUMO inh 71.0, DNMT1 block 73.9 | DNMT1 interf DR inactive | DNMT1 inh conf inactive | DNMT1 interf inactive
CCOC(=O)c1cc2c(=Cc3ccc(N(C)C)cc3)c3ccccc3n2[n+]1C	none (no result: UBC9 SUMO inh)
COc1ccc(OC)c2sc(NC(=O)C3CC3)nc12	none
CCOc1ccc(-n2c(SCC(=O)N3CCc4ccccc43)nnc2-c2c[nH]c3ccccc23)cc1	DNMT1 block 80.5 | DNMT1 inh conf inactive | DNMT1 interf inactive
CCCn1c(N)c(NCCN2CCOCC2)c(=O)n(CC(=O)NCc2ccccc2)c1=O	DNMT1 block 86 | DNMT1 inh conf inactive | DNMT1 interf inactive
O=C1NC(=Nc2ccccc2)/C(=C/c2ccco2)S1	none
CC(=O)Nc1ccc(NC(=O)c2cc(-c3ccc(C)c(C)c3O)n[nH]2)cc1	none
CCCCN=Cc1c(C)[nH]n(-c2ccccc2)c1=S	none
O=C(/C=C/c1ccco1)c1ccc(NC(=O)C23CC4CC(CC(C4)C2)C3)cc1	DNMT1 block 72 | DNMT1 inh conf inactive | DNMT1 interf inactive
O=C(NCCCO)c1ccc2nc(-c3ccco3)c(-c3ccco3)nc2c1	UBC9 SUMO inh inconclusive, SUMO1-SIM PPI 45 | DNMT1 inh conf inactive | DNMT1 interf inactive
CC(C)c1cc(Cn2c3ccccc3c(=O)n2C(C)Cn2cc(CCCC#N)nn2)on1 (stereo not drawn)	none (no result: UBC9 SUMO inh, DNMT1 block, STEP block, Scp1 inh)
COc1ccc(/C(O)=C2/C(=O)C(=O)N(c3ccccn3)C2c2ccc(F)cc2)cc1 (stereo not drawn)	none
CCOc1cc2[nH]c(=S)n(CCC(=O)NC3CCCCC3)c(=O)c2cc1OCC	DNMT1 block 51.1 (no result: UBC9 SUMO inh, Scp1 inh) | DNMT1 inh conf inactive | DNMT1 interf inactive
Cc1cccn2c(=O)c3cc(C(N)=S)c(=N)n(CCCOC(C)C)c3nc12	DNMT1 block 62 | DNMT1 inh conf inactive | DNMT1 interf inactive
COc1ccc(C2Nc3ccccc3NC3=C2C(=O)CC(C)(C)C3)cc1OC (stereo not drawn)	none
CC(C)Cn1c(N)c(C(=O)NCC2CCCO2)c2nc3ccccc3nc21 (stereo not drawn)	DNMT1 block 74.2 | DNMT1 inh conf inactive | DNMT1 interf inactive
C=CCn1c(SCC(=O)NC(=O)NCc2ccco2)nc2sc(CC)cc2c1=O	DNMT1 block 61.7 | DNMT1 inh conf inactive | DNMT1 interf inactive
Cc1cccc(N2C(=O)CC(Sc3nc(C)cc(C)n3)C2=O)c1 (stereo not drawn)	none
Cc1ccc(C)c(OCCn2nnc3ccccc32)c1	none
O=C(O)c1ccc(NS(=O)(=O)c2ccc3c(c2)C2C=CCC2C(c2ccccc2F)N3)cc1 (stereo not drawn)	DNMT1 block 62 (no result: UBC9 SUMO inh) | DNMT1 interf DR inactive | DNMT1 inh conf inactive | DNMT1 interf inactive
OC(c1ccccc1)c1nc(-c2ccc(Cl)cc2)cs1 (stereo not drawn)	none (no result: UBC9 SUMO inh, Scp1 inh)
CN(C)S(=O)(=O)N(CC(=O)N(Cc1ccccc1)Cc1ccccc1)c1ccccc1	DNMT1 block 56 | DNMT1 inh conf inactive | DNMT1 interf inactive
CSc1nnc(-c2ccncc2)n1/N=C/c1cn(-c2ccccc2)nc1-c1ccc(Cl)cc1	none
Cc1cccc(NC(=O)CNC(=O)COc2cc(F)ccc2[N+](=O)[O-])c1C	none
COc1ccc2nc3cccc(OC)c3nc2c1	none
COc1ccc(OC)c2sc(NC(=O)c3ccc(Br)s3)nc12	DNMT1 block 57 | DNMT1 inh conf inactive | DNMT1 interf inactive
CCCCN(C)CCn1c(=S)[nH]c2ncccc2c1=O	DNMT1 block 94 | DNMT1 inh conf inactive | DNMT1 interf inactive

Screens (PubChem BioAssay)
